Measurements reported in ChEMBL document CHEMBL2029228, “Antimalarial activity of 9a-N substituted 15-membered azalides with improved in vitro and in vivo activity over azithromycin” (J Med Chem, 2012).
pIC50: −log10 of the molar value. The source made the active and inactive calls. The calls are words filed in the database; no cut-off is given here.

Columns and labels:
[1] = Aqueous solubility of the compound; assay type: physicochemical; conditions: buffer
[2] = tested on: Plasmodium berghei; assay: Antimalarial activity against Plasmodium berghei KBG173 infected in mouse assessed as cured mouse at 5 mg/kg, iv BID administered on day 3, 4 and 5 post infection measured up to day 31; assay type: functional, organism-based; set-up: dose 5 mg/kg
Outline: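 Male mice (24–30 g) inoculated intraperitoneally with 5 × 10⁶ P. berghei KBG-173-infected erythrocytes; parasitemia about 1.0–3.7% by day 3. Dosing twice daily on days 3–5 postinfection. Blood smears negative on day 31 counted as cured, scored as cured/total mice (5 per dose). Mice losing ≥20% body weight sacrificed.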

[3] = tested on: Plasmodium falciparum; assay: Antimalarial activity against mefloquine-resistant Plasmodium falciparum TM91C235 assessed as [3H]hypoxanthine incorporation after 48 hrs; assay type: functional, organism-based
Outline: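 Tritiated hypoxanthine incorporation assay (Desjardins method, Milhous modification) with 48 h drug exposure. Uses P. falciparum clone TM91C235 (Southeast Asian, mefloquine-resistant). Compounds 2-fold diluted over 11 concentrations. IC50 derived by nonlinear logistic dose-response fitting, averaged where multiple runs were done.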

[4] = tested on: HepG2; assay: Cytotoxicity against human HepG2 cells after 24 hrs by MTS assay; assay type: cell-based; conditions: HepG2, 24 h
Outline: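 HepG2 cells kept in RPMI 1640 with 10% FBS plus antibiotics at 37 °C, 5% CO₂. 50 000 cells per well exposed to 10 two-fold serial dilutions for 24 h. MTS reagent then added for 2 h more, absorbance read at 490 nm, IC50 derived.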

Row | Compound | solubility [1] | Activity [2] | pIC50 [3] | pIC50 [4]
1 | CC(=O)O.CC[C@H]1OC(=O)[C@H](C)[C@@H](O[C@H]2C[C@@](C)(OC)[C@@H](O)[C@H](C)O2)[C@H](C)[C@@H](O[C@@H]2O[C@H](C)C[C@H](N(C)C)[C@H]2O)[C@](C)(O)C[C@@H](C)CN(CCC(=O)N[C@H](C)c2cccc3ccccc23)[C@H](C)[C@@H](O)[C@]1(C)O | >= 10 mg kg-1 |  |  | 
2 | CC[C@H]1OC(=O)[C@H](C)[C@@H](O[C@H]2C[C@@](C)(OC)[C@@H](O)[C@H](C)O2)[C@H](C)[C@@H](O[C@@H]2O[C@H](C)C[C@H](N(C)C)[C@H]2O)[C@](C)(O)C[C@@H](C)CN(CCCNCc2ccnc3ccccc23)[C@H](C)[C@@H](O)[C@]1(C)O |  | inactive |  | 
3 | CC[C@H]1OC(=O)[C@H](C)[C@@H](O[C@H]2C[C@@](C)(OC)[C@@H](O)[C@H](C)O2)[C@H](C)[C@@H](O[C@@H]2O[C@H](C)C[C@H](N(C)C)[C@H]2O)[C@](C)(O)C[C@@H](C)CN(CCCNC(=O)CCc2ccccc2)[C@H](C)[C@@H](O)[C@]1(C)O |  | inactive |  | 
4 | CC(=O)O.CC[C@H]1OC(=O)[C@H](C)[C@@H](O[C@H]2C[C@@](C)(OC)[C@@H](O)[C@H](C)O2)[C@H](C)[C@@H](O[C@@H]2O[C@H](C)C[C@H](N(C)C)[C@H]2O)[C@](C)(O)C[C@@H](C)CN(CCCNc2ccnc3cc(Cl)ccc23)[C@H](C)[C@@H](O)[C@]1(C)O | >= 10 mg kg-1 |  |  | 
5 | CC(=O)O.CC[C@H]1OC(=O)[C@H](C)[C@@H](O[C@H]2C[C@@](C)(OC)[C@@H](O)[C@H](C)O2)[C@H](C)[C@@H](O[C@@H]2O[C@H](C)C[C@H](N(C)C)[C@H]2O)[C@](C)(O)C[C@@H](C)CN(CCCNc2ccnc3ccccc23)[C@H](C)[C@@H](O)[C@]1(C)O | >= 10 mg kg-1 |  |  | 
6 | CC[C@H]1OC(=O)[C@H](C)[C@@H](O[C@H]2C[C@@](C)(OC)[C@@H](O)[C@H](C)O2)[C@H](C)[C@@H](O[C@@H]2O[C@H](C)C[C@H](N(C)C)[C@H]2O)[C@](C)(O)C[C@@H](C)CN(CCC(=O)N[C@H](C)c2cccc3ccccc23)[C@H](C)[C@@H](O)[C@]1(C)O |  | inactive |  | 
7 | CC[C@H]1OC(=O)[C@H](C)[C@@H](O[C@H]2C[C@@](C)(OC)[C@@H](O)[C@H](C)O2)[C@H](C)[C@@H](O[C@@H]2O[C@H](C)C[C@H](N(C)C)[C@H]2O)[C@](C)(O)C[C@@H](C)CN(CCCNc2ccnc3ccccc23)[C@H](C)[C@@H](O)[C@]1(C)O |  | inactive |  | 
8 | CC(=O)O.CC[C@H]1OC(=O)[C@H](C)[C@@H](O[C@H]2C[C@@](C)(OC)[C@@H](O)[C@H](C)O2)[C@H](C)[C@@H](O[C@@H]2O[C@H](C)C[C@H](N(C)C)[C@H]2O)[C@](C)(O)C[C@@H](C)CN(CCCNCc2ccnc3ccccc23)[C@H](C)[C@@H](O)[C@]1(C)O | >= 10 mg kg-1 |  |  | 
9 | CC(=O)O.CC[C@H]1OC(=O)[C@H](C)[C@@H](O[C@H]2C[C@@](C)(OC)[C@@H](O)[C@H](C)O2)[C@H](C)[C@@H](O[C@@H]2O[C@H](C)C[C@H](N(C)C)[C@H]2O)[C@](C)(O)C[C@@H](C)CN(CCCNC(=O)CCc2ccccc2)[C@H](C)[C@@H](O)[C@]1(C)O | >= 10 mg kg-1 |  |  | 
10 | CC[C@H]1OC(=O)[C@H](C)[C@@H](O[C@H]2C[C@@](C)(OC)[C@@H](O)[C@H](C)O2)[C@H](C)[C@@H](O[C@@H]2O[C@H](C)C[C@H](N(C)C)[C@H]2O)[C@](C)(O)C[C@@H](C)CN(CCC(=O)NCc2cccc3ccccc23)[C@H](C)[C@@H](O)[C@]1(C)O |  |  | 7.10 | 4.31
11 | CCOc1ccc2ccccc2c1CNCCCN1C[C@H](C)C[C@@](C)(O)[C@H](O[C@@H]2O[C@H](C)C[C@H](N(C)C)[C@H]2O)[C@@H](C)[C@H](O[C@H]2C[C@@](C)(OC)[C@@H](O)[C@H](C)O2)[C@@H](C)C(=O)O[C@H](CC)[C@@](C)(O)[C@H](O)[C@H]1C |  |  | 7.59 | 5.15
12 | CC[C@H]1OC(=O)[C@H](C)[C@@H](O)[C@H](C)[C@@H](O[C@@H]2O[C@H](C)C[C@H](N(C)C)[C@H]2O)[C@](C)(O)C[C@@H](C)CN(CCCNc2ccnc3cc(Cl)ccc23)[C@H](C)[C@@H](O)[C@]1(C)O |  |  | 7.89 | 4.46
13 | CC[C@H]1OC(=O)[C@H](C)[C@@H](O)[C@H](C)[C@@H](O[C@@H]2O[C@H](C)C[C@H](N(C)C)[C@H]2O)[C@](C)(O)C[C@@H](C)CN(CCCNCc2ccnc3ccccc23)[C@H](C)[C@@H](O)[C@]1(C)O |  |  | 6.58 | < 4.30
14 | CC[C@H]1OC(=O)[C@H](C)[C@@H](O[C@H]2C[C@@](C)(OC)[C@@H](O)[C@H](C)O2)[C@H](C)[C@@H](O[C@@H]2O[C@H](C)C[C@H](N(C)C)[C@H]2O)[C@](C)(O)C[C@@H](C)CN(CCCNCc2ccncc2)[C@H](C)[C@@H](O)[C@]1(C)O |  |  | 6.25 | < 4.30
15 | CC[C@H]1OC(=O)[C@H](C)[C@@H](O[C@H]2C[C@@](C)(OC)[C@@H](O)[C@H](C)O2)[C@H](C)[C@@H](O[C@@H]2O[C@H](C)C[C@H](N(C)C)[C@H]2O)[C@](C)(O)C[C@@H](C)CN(CCCNCCCCc2ccccc2)[C@H](C)[C@@H](O)[C@]1(C)O |  |  | 7.29 | 4.80
